Source: PubChem BioAssay
IDH1 mut inh – blocks human IDH1 R132H reductase activity; O75874; diaphorase/resazurin fluorescence, 60 min; inhibition, % at 10 µM; 70,000 tested, 0.18% active; AID 624101; in the data active means inhibition above about 34%; inconclusive means no clear call, values can overlap the other calls; inactive means below about 11%
Target sequence (O75874 whole entry R132H): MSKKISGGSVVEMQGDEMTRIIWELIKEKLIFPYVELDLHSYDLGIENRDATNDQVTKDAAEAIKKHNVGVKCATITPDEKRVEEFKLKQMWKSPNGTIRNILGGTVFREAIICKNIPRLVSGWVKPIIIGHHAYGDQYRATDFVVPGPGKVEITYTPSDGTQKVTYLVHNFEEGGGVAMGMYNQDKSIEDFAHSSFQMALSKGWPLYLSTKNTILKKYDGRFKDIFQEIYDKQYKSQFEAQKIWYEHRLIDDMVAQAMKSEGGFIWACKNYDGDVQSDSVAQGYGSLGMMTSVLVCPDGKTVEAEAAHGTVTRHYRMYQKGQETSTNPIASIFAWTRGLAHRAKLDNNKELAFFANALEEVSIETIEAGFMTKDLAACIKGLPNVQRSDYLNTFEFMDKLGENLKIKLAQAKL
T cruzi growth – inhibitors of T. cruzi proliferation | AID 624255 | T. cruzi beta-gal in NIH3T3, GalScreen luminescence, 90 h | 77,000 tested, 5.9% active | inhibition, % at 8.34 µM;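 active means mean inhibition above about 93%, with at least 55% of replicates each passing it, limit read from the data, passing the limit was not always enough; inconclusive means only one of those two conditions holds; inactive means neither condition holds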
Pf Dd2 growth – inhibitors of Plasmodium falciparum Dd2 growth; P. falciparum Dd2 growth, SYBR Green, 72 h; stronger effect = lower value; activity change, % at 10 µM; 94,000 tested, 2.3% active; AID 1159554; in the data active means activity change below about -80%; inconclusive means no clear call, values can overlap the other calls
KDM4C inh – KDM4C (human) demethylase inhibition; AID 720574; 96,000 tested, 0.15% active; Q9H3R0; GST-KDM4C 2-372, H3K9me3 peptide, LANCE TR-FRET; inhibition, % at 12.5 µM;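 active means mean replicate inhibition above about 25%, with at least 55% of replicates also reaching it, limit read from the data, passing the limit was not always enough; inconclusive means only one of those two conditions met; inactive means neither condition met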
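System: N-terminal GST-fused human GASC-1 (KDM4C) fragment, residues 2-372; amount: enzyme final amount 10 nM; incubation: reaction 30 min RT, detection step 1 h RT; medium: HEPES buffer, pH 7.5, plus ascorbate; technique: LANCE TR-FRET, Eu antibody, ULight-streptavidin, EDTA, ex 340 nm, em 618/671 nm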
Large screens that a line does not name were inactive. Compounds with a hit are over-represented: about 5.8% of the library has one in this group of screens.

COc1ccc(NC(=O)Nc2ccc3c(c2)C(=O)N([C@@H](C)CO)C[C@H](C)[C@H](CN(C)C(=O)Nc2ccc4c(c2)OCO4)OCCCC[C@@H](C)O3)cc1	Pf Dd2 growth -82.4 (no result: IDH1 mut inh)
COc1ccc(S(=O)(=O)Nc2ccc3c(c2)C(=O)N([C@@H](C)CO)C[C@H](C)[C@@H](CN(C)C(=O)c2ccccc2)OCCCC[C@@H](C)O3)cc1	Pf Dd2 growth -89
COc1ccc(CN2CC3(CN(C(=O)Cc4ccccc4)C3)c3c([nH]c4cc(OC)ccc34)[C@@H]2CO)cc1	Pf Dd2 growth -86 (no result: IDH1 mut inh, T cruzi growth)
C[C@H]1CCCCO[C@@H](CN(C)CC2CCCCC2)[C@@H](C)CN([C@@H](C)CO)C(=O)c2cc(NC(=O)Nc3ccccc3)ccc2O1	Pf Dd2 growth -83.1
COc1ccc(NC(=O)N(C)C[C@H]2Oc3c(NC(=O)Nc4ccccc4)cccc3C(=O)N([C@H](C)CO)C[C@H]2C)cc1	Pf Dd2 growth -86.0 (no result: IDH1 mut inh)
CN(C)C(=O)c1cccc(-c2ccc([C@@H]3[C@@H](CO)N4CCCCN(C(=O)C5CCC5)C[C@H]34)cc2)c1	none (no result: IDH1 mut inh)
C/C=C/c1ccc([C@@H]2[C@@H](CO)N(C(=O)CC)[C@H]2CNC(=O)CC2CC2)cc1	none (no result: IDH1 mut inh)
Cc1ccccc1S(=O)(=O)N1[C@H](CO)[C@@H](c2ccc(C#CC3CCCCC3)cc2)[C@@H]1C#N	Pf Dd2 growth -83.1 (no result: IDH1 mut inh)
COc1ccc(S(=O)(=O)N(C)C[C@@H]2OCCCC[C@H](C)Oc3ccc(NC(=O)Nc4cccc5ccccc45)cc3C(=O)N([C@H](C)CO)C[C@H]2C)cc1	Pf Dd2 growth -86.2
COc1ccc(S(=O)(=O)Nc2ccc3c(c2)CC(=O)N([C@H](C)CO)C[C@H](C)[C@@H](CN(C)S(=O)(=O)c2ccc(F)cc2)O3)cc1	KDM4C inh 27
CO[C@H]1CN(C)C(=O)c2cc(NC(=O)C3CCCC3)ccc2OC[C@@H](C)N(C(=O)CC2CC2)C[C@H]1C	none
C[C@@H]1CCCCO[C@H](CN(C)Cc2ccc(C(=O)Nc3ccccc3N)cc2)[C@@H](C)CN([C@@H](C)CO)C(=O)c2cc(NS(=O)(=O)c3ccc(Cl)cc3)ccc2O1	Pf Dd2 growth -85 (no result: IDH1 mut inh)
C[C@@H]1CN([C@H](C)CO)C(=O)c2cccc(NC(=O)c3ccc(-c4nccs4)cc3)c2O[C@H]1CN(C)Cc1ccc(C(=O)Nc2ccccc2N)cc1	Pf Dd2 growth -91
C[C@@H]1CN([C@@H](C)CO)C(=O)c2cccc(NC(=O)Nc3ccc(F)cc3)c2O[C@H]1CN(C)C(=O)Nc1cccc2ccccc12	none (no result: IDH1 mut inh)
COc1ccc2c3c([nH]c2c1)[C@H](CO)N(Cc1cccc(F)c1)CC31CCN(C(C)=O)CC1	Pf Dd2 growth -83 (no result: IDH1 mut inh, T cruzi growth)
C[C@@H]1CN([C@H](C)CO)C(=O)c2cc(NC(=O)Cc3ccccc3)ccc2O[C@@H](C)CCCCO[C@@H]1CN(C)Cc1ccc(Cl)c(Cl)c1	none (no result: IDH1 mut inh)
C[C@@H]1CCCCO[C@@H](CN(C)S(=O)(=O)c2ccc(F)cc2)[C@H](C)CN([C@H](C)CO)C(=O)c2cc(NC(=O)Cc3ccccc3)ccc2O1	none
C[C@@H]1CCCCO[C@H](CN(C)C(=O)Nc2ccc(C(F)(F)F)cc2)[C@H](C)CN([C@@H](C)CO)C(=O)c2cc(NC(=O)C3CCCCC3)ccc2O1	Pf Dd2 growth -83.2 (no result: IDH1 mut inh)
C[C@@H]1CCCCO[C@H](CN(C)C(=O)Nc2ccc(F)cc2)[C@@H](C)CN([C@@H](C)CO)C(=O)c2cc(NC(=O)CCC(F)(F)F)ccc2O1	none (no result: IDH1 mut inh)
CCCN1[C@@H]2c3cccc(=O)n3C[C@H]1[C@H](CO)[C@H]2C(=O)Nc1ccccc1	none (no result: IDH1 mut inh)
CCCC#Cc1ccc2c(c1)O[C@@H](CN(C)C(=O)c1ccncc1)[C@H](C)CN([C@H](C)CO)S2(=O)=O	none
COCC(=O)Nc1ccc2c(c1)[C@@H]1C[C@@H](CC(=O)N[C@@H](C)c3ccccc3)O[C@@H](CO)[C@@H]1O2	none
C[C@@H]1CN([C@H](C)CO)S(=O)(=O)c2ccc(C#CCN(C)C)cc2O[C@@H]1CN(C)C(=O)CC1CC1	none
COc1ccc(C#Cc2cnc3c(c2)C(=O)N([C@H](C)CO)C[C@H](C)[C@H](CN(C)S(=O)(=O)c2ccc(C)cc2)O3)cc1OC	Pf Dd2 growth -85.2
C[C@@H]1CCCCO[C@H](CN(C)Cc2ccc(C(F)(F)F)cc2)[C@@H](C)CN([C@@H](C)CO)C(=O)c2cc(NC(=O)Cc3ccccc3)ccc2O1	Pf Dd2 growth -89 (no result: IDH1 mut inh)
C[C@@H]1CN([C@@H](C)CO)C(=O)c2cc(NC(=O)Nc3cccc4ccccc34)ccc2O[C@@H](C)CCCCO[C@@H]1CN(C)C(=O)c1ccccc1	none (no result: IDH1 mut inh)
COc1ccc(NC(=O)N(C)C[C@@H]2Oc3ccc(NC(=O)Cc4ccccc4)cc3C(=O)N([C@@H](C)CO)C[C@H]2C)cc1	none (no result: IDH1 mut inh)
O=C(C[C@H]1CC[C@H]2[C@@H](COC[C@H](O)CN2C(=O)c2ccccn2)O1)NC1CCC1	none (no result: IDH1 mut inh, T cruzi growth)
Cc1ccc(-c2ccc([C@H]3[C@H]4CN(C(=O)Nc5cccc(F)c5)CCCCN4[C@H]3CO)cc2)cc1	none (no result: IDH1 mut inh)
C[C@@H]1CN([C@@H](C)CO)C(=O)c2cccc(NC(=O)Nc3ccccc3)c2O[C@@H]1CN(C)C(=O)Nc1ccccc1	Pf Dd2 growth -91.4 (no result: IDH1 mut inh)
O=C(C[C@@H]1CC[C@@H]2[C@H](COC[C@H](O)CN2Cc2ccccc2)O1)N[C@@H]1CCN(Cc2ccccc2)C1	none (no result: IDH1 mut inh)
CC(C)NC(=O)Nc1cccc2c1O[C@H](CN(C)Cc1ccc(C(=O)Nc3ccccc3N)cc1)[C@H](C)CN([C@H](C)CO)C2=O	none (no result: T cruzi growth)
C[C@H]1CN([C@@H](C)CO)C(=O)c2c(c3ccccc3n2C)-c2ccccc2CO[C@@H]1CN(C)C(=O)Cc1ccccc1	Pf Dd2 growth -91.1 (no result: IDH1 mut inh)
CCNC(=O)[C@@H]1[C@@H](CO)[C@@H]2Cn3c(ccc(-c4cccc(OC)c4)c3=O)[C@@H]2N1Cc1nccs1	none (no result: IDH1 mut inh)
Cc1noc(C)c1S(=O)(=O)Nc1ccc2c(c1)C(=O)N([C@@H](C)CO)C[C@@H](C)[C@H](CN(C)Cc1ccc(C(F)(F)F)cc1)OCCCC[C@H](C)O2	none
COc1cccc(S(=O)(=O)N[C@H]2CC[C@@H](CCNC(=O)Cc3ccncc3)O[C@@H]2CO)c1	none
CO[C@H]1CC[C@@H]2CCN(C)C(=O)[C@@H](C)[C@H](OC)CN(C)C(=O)c3cc(C#N)ccc3OC[C@@H]1O2	none
C[C@@H]1CCCCO[C@@H](CN(C)C(=O)Nc2ccc(F)cc2)[C@H](C)CN([C@H](C)CO)C(=O)c2cc(NC(=O)Nc3ccccc3)ccc2O1	T cruzi growth 112.4 (no result: IDH1 mut inh)
C[C@H](CO)N1C[C@H](C)[C@H](CN(C)S(=O)(=O)c2cccc(F)c2)OCc2ccccc2-c2c(n(C)c3ccccc23)C1=O	Pf Dd2 growth -90.9 (no result: IDH1 mut inh, T cruzi growth, KDM4C inh)
N#Cc1cccc(-c2ccc([C@@H]3[C@@H]4CN(S(=O)(=O)c5ccc(-c6ccccc6)cc5)C[C@H]3N4)cc2)c1	none (no result: IDH1 mut inh, T cruzi growth)
